Experimental data from article PMC5510570 (The Journal of organic chemistry, 2017).
“Also recorded” adds a separate entry of the source.

Tests used:
Type in all cases: cell-based
[1] = test system: human HEp2 cells; assay: Dark cytotoxicity; settings: read-out: Dark toxicity IC50, in the dark, up to 200 μM, incubated overnight
Summary of the method: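 HEp2 cells kept in 50:50 DMEM:AMEM with 5% FBS and 1% penicillin/streptomycin, seeded at 7500 per well and grown 48 h. Dosed at 0, 6.25, 12.5, 25, 50, 100 and 200 μM final, diluted from DMSO stock, overnight at 37°C, 5% CO₂. Washed with PBS, then 20% CellTiter Blue medium for 4 h, read at 570/615 nm. Untreated set to 100%, 0.2% saponin to 0%.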

[2] = test system: human HEp2 cells; assay: Phototoxicity; settings: for IC50: read-out: Phototoxicity IC50, 1.5 J/cm^2 light dose, up to 100 μM
Summary of the method: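 HEp2 cells were grown in 50:50 DMEM:AMEM with 5% FBS and 1% penicillin/streptomycin, plated at 7500 cells/well and grown 48 h. Cells were loaded 24 h with test compound at 0–100 μM (from 32 mM DMSO stock), washed with PBS and given fresh medium. They were irradiated 20 min with a 600 W water-filtered halogen lamp (~1.5 J/cm²) and incubated 24 h. Viability was read with 20% CellTiter Blue (4 h, 570/615 nm), normalized to untreated (100%) and 0.2% saponin (0%).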

[3] = test system: human HEp2 cells; assay: Time-dependent cellular uptake; settings: for Cellular uptake at 24 h: 10 μM compound; for Cellular uptake (in words): 0-24 h
Summary of the method: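 HEp2 cells, cultured and plated as for cytotoxicity, were exposed to 10 μM test compound for 0, 1, 2, 4, 8 and 24 h. Cells were PBS-washed and lysed in 0.25% Triton X-100/PBS, and fluorescence was read at 485/590 nm against a compound standard curve (0.3125–10 μM). Cell number was measured by CyQuant against a 10⁴–10⁵ cell standard curve. Uptake was expressed as nM compound per cell.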

Row | Molecule | Cellular uptake at 24 h [3] [nM/cell] | Time at which uptake plateau was reached ([3]; 10 μM) [h] | IC50 [1] [µM] | IC50 [2] [µM] | Cellular uptake (in words) ([3]; 10 μM) | Phototoxicity (in words) ([2]; light irradiation 1.5 J/cm^2, up to 100 μM)
1 | 3,5,8-Triphenyl-2,6-dichloro-BODIPY [BODIPY 2] | 1.2±0.10 |  | > 200 | > 100 | taken-up faster and more efficiently at all times investigated; also recorded: accumulated the most within cells after 24 hours | 
2 | COc1ccc(C2=CC3=C(c4ccc(C#N)cc4)c4cc(-c5ccc(C#N)cc5)c(-c5ccc(OC)cc5)n4[B-](F)(F)[N+]3=C2c2ccc(OC)cc2)cc1 [BODIPY 8, 8-(4-Cyanophenyl)-3,5-di(4-methoxyphenyl)-2-(4-methoxyphenyl)-6-(4-cyanophenyl)-BODIPY] | 0.79±0.13 | 8 | > 200 | > 100 | higher cellular uptake; also recorded: highest cellular uptake | 
3 | 2,3,5,6,8-Pentaphenyl-BODIPY [BODIPY 4] | 0.058±0.028 |  | > 200 | > 100 | very low uptake; also recorded: accumulated the least | slight phototoxicity
4 | 3,5,8-Triphenyl-2,6-dithienyl-BODIPY [BODIPY 3] | 0.14±0.01 |  | > 200 | > 100 | very low uptake | 
5 | 8-(4-Cyanophenyl)-3,5-di(4-methoxyphenyl)-2,6-dithienyl-BODIPY [BODIPY 7] | 0.12±0.01 |  | > 200 | > 100 |  | 

Further lines, with some results ahead:

Row | Cellular uptake at 24 h [3] [nM/cell] | Time at which uptake plateau was reached ([3]; 10 μM) [h] | Molecule | IC50 [1] [µM] | IC50 [2] [µM] | Cellular uptake (in words) ([3]; 10 μM) | Phototoxicity (in words) ([2]; light irradiation 1.5 J/cm^2, up to 100 μM)
6 | 0.51±0.01 |  | COc1ccc(C2=[N+]3C(=C(c4ccc(C#N)cc4)c4cc(Cl)c(-c5ccc(OC)cc5)n4[B-]3(F)F)C=C2Cl)cc1 [BODIPY 6b, 8-(4-Cyanophenyl)-3,5-di(4-methoxyphenyl)-2,6-dichloro-BODIPY] | > 200 | > 100 | higher cellular uptake; also recorded: highest cellular uptake | 
7 | 0.14±0.01 |  | 8-(4-Benzyloxycarbonylphenyl)-3,5-di(4-methoxyphenyl)-2,6-dichloro-BODIPY [BODIPY 6a] | > 200 | > 100 |  | 
